According to publication PMC4285624 (Biochemical pharmacology, 2014):

What was measured:
RPA DBD-A/B = RPA DBD-A/B (Homo sapiens, UniProt P27694); assay: EMSA of RPA DBD-A/B binding to DNA; format: biochemical; settings: 150 nM DBD-A/B, compounds 25–100 μM
Summary of the method: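 The RPA181–432 DBD-A/B fragment was expressed in E. coli BL21(DE3) as a SUMO-His6 fusion (0.5 mM IPTG, 3 h, 37 °C). It was Ni-NTA purified, SUMO-cleaved with ULP1, and polished by size exclusion. Protein was preincubated 30 min with compound, then mixed with 2.5 nM 5′-32P 34-base DNA for 5 min at room temperature. Products were run on 6% native gels at 4 °C and quantified by phosphorimager.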

lung cancer cell line = settings: cited from earlier work
[1] = tested on: peripheral blood lymphocytes; settings: cited from earlier work
[2] = molecular target: Full length, heterotrimeric human RPA (fl-RPA) (Homo sapiens, UniProt P27694); assay: EMSA of full length RPA binding to ssDNA; format: biochemical; settings: read-out: In vitro IC50, RPA-DNA binding, compounds titrated 1–125 μM
Summary of the method: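 Recombinant full-length heterotrimeric human RPA (50 nM, E. coli-expressed) was preincubated 30 min with DMSO-dissolved compound (DMSO ≤5%). Bound and free DNA were separated on 6% native gels and quantified by phosphorimager. IC50 came from nonlinear regression; three independent determinations.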

[3] = cited from earlier work

Chain of Full length, heterotrimeric human RPA (fl-RPA) (P27694 whole entry): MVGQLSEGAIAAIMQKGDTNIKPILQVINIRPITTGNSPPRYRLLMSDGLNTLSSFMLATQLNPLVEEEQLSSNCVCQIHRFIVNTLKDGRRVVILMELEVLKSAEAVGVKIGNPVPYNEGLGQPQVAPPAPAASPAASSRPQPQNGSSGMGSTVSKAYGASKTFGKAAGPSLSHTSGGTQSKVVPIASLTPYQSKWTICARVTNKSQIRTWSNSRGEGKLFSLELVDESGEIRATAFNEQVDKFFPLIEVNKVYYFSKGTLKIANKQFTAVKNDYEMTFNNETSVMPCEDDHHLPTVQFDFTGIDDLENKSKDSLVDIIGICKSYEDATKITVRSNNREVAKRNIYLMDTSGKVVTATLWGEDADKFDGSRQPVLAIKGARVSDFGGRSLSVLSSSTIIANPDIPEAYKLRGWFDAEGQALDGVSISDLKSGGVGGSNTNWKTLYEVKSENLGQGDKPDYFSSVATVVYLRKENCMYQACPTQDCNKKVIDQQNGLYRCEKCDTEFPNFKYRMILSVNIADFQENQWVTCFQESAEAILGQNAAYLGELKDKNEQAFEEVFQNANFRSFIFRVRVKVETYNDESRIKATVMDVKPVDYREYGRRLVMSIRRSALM
Chain of Full length, heterotrimeric human RPA (fl-RPA) (P15927 whole entry partner): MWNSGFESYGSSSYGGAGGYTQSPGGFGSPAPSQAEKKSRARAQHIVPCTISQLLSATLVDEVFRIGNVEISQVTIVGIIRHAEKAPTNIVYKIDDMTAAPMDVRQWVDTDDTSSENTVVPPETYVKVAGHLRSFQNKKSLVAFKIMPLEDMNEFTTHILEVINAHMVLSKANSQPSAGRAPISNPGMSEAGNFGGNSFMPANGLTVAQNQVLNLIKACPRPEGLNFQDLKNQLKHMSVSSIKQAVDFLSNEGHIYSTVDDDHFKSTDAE
Chain of Full length, heterotrimeric human RPA (fl-RPA) (P35244 whole entry partner): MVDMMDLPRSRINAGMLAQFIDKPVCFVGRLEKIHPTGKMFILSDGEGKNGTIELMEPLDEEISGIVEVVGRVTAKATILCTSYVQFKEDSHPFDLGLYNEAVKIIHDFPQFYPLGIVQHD
Chain of RPA DBD-A/B (P27694 181-432): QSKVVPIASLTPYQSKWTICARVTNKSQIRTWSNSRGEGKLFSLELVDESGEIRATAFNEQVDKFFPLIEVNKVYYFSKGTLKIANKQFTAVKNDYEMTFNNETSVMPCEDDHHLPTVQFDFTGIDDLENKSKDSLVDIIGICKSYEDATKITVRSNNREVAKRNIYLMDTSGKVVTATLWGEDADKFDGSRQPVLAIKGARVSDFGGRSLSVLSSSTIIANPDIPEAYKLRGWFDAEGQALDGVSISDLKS

inhibition of RPA DBD-A/B-DNA interaction (RPA DBD-A/B): inhibit RPA DBD-A/B-DNA interaction
IC50 [2]: 38 µM
Structure (SMILES): CCOc1ccc2cc(C3CC(c4ccc(Br)cc4)=NN3C(=O)CCC(=O)O)c(Cl)nc2c1 (stereo not drawn) [TDRL-505]
synergy with Pt (lung cancer cell line; lung cancer cell line, published data): synergy
synergy with etoposide (lung cancer cell line; lung cancer cells, flow cytometry based Annexin-PI staining assay): highly synergistic
cytotoxic effects on peripheral blood lymphocytes [1]: minimal cytotoxic effects
cell cycle effect [3]: G1 cell cycle arrest
